In general, half-life refers to how long it takes for the measured level to halve. Usually IC50 stands for the point on the concentration scale where inhibition reaches its midpoint.

Numbered stars: 1 amine (or outer) side, 2 acyl side, 3 side chain; on linkers, the order of the positions; unused ones are H or OH. Bridge positions count the residues as written; N and C are the ends. Square brackets hold non-standard residues; d marks the D form. Peptide text beside a SMILES is read from it. I, II: the chains in the order shown. * marks the point of attachment. Hexanoyl(6-succinimido-3yl) = O=C1CC([*:1])C(=O)N1CCCCCC(=O)[*:2]; Dolaproine = CO[C@@H]([C@@H]1CCCN1)[C@@H](C)C(=O)O; X2 = O=C([C@H](CC1=CSC2C=CC=CC12)N[*:1])[*:2]; Dil = CC[C@H](C)[C@H](NC)[C@@H](CC(=O)O)OC; PABC = O=C(OCc1ccc(N[*:1])cc1)[*:2]; X3 = C[C@@H](N*)[C@@H](O)c1ccccc1; Cit = NC(=O)NCCC[C@H](N)C(=O)O; PEG4 = NCCOCCOCCOCCOCCC(=O)O; NMeV = CN[C@H](C(=O)O)C(C)C; Nle = CCCC[C@H](N)C(=O)O

Data set [1] in a line: Metabolic stability in mouse plasma assessed as half life at 5 uM measured upto 24 hrs by LC-HRMS analysis. It is filed as ADME, cell-free. Put shortly:
(§1)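 Conjugates at 5 μM were incubated in human or mouse plasma at 37 °C, in duplicate. Samples were taken at t0, 0.25, 0.5, 1, 2, 4 and 24 h and quenched with 1 % formic acid in MeCN (2× volume). After centrifugation (14000 rpm, 4 °C), supernatants were diluted 1:1 with water and analysed by LC-HRMS.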

Data set [2] is described as follows: Metabolic stability in human plasma assessed as half life at 5 uM measured upto 24 hrs by LC-HRMS analysis. It is filed as ADME, cell-free. The gist of the method:
as §1

The nature of data set [3]: Displacement of 125 I- [Tyr4] from bombesin receptor 1 (unknown origin) assessed as inhibition by radioligand competitive binding assay. The arrangement: species or system Homo sapiens.
Data set [4] addresses T1, Gastrin-releasing peptide receptor (Homo sapiens, UniProt P30550). Kind of data set: Displacement of 125 I- [Tyr4] from bombesin receptor 2 (unknown origin) assessed as inhibition by radioligand competitive binding assay.
Data set [5] concerns the target T2, Bombesin receptor subtype-3 (Homo sapiens, UniProt P32247).
T2 sequence (P32247 whole entry): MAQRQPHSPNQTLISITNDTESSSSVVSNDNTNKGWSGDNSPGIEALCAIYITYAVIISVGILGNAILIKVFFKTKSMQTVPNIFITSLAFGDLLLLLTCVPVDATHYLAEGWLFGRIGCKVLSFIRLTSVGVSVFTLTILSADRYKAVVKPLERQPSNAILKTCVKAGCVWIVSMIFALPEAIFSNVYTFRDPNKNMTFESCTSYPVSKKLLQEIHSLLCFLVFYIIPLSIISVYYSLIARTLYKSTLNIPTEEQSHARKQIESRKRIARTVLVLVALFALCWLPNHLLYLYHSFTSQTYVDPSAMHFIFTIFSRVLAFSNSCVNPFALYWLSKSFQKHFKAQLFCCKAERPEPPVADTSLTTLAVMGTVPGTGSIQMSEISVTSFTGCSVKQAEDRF
Kind of data set: Displacement of 125 I- [Tyr4] from bombesin receptor 3 (unknown origin) assessed as inhibition by radioligand competitive binding assay.

Data set [6] can be described thus: Drug uptake in mouse liver at ip administration xenografted with human PC-3 cells measured upto 24 hrs by LC-HRMS. The note with it: in vivo. The class given is ADME, organism-based. The gist of the method: (§2)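 Mice bearing PC-3 xenografts received a single 2 mg/kg i.p. dose. Blood, tumour, liver, kidneys, heart, lungs and pancreas were collected at 1, 6 and 24 h and pooled per group. Tissues were homogenised in water (1:2 w/v) and centrifuged. Released MMAE was measured by LC-HRMS and expressed as %ID/g (n = 3).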

Data set [7] can be described thus: Cytotoxicity against human cells MDA-MB-231 assessed as inhibition of cell growth incubated for 72 hrs by CellTiter 96 aqueous assay. The class given is toxicity, cell-based. The note with it: MDA-MB-231 cells. Put shortly:
(§3)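 PC-3 or MDA-MB-231 cells were treated the day after seeding with serial dilutions, from 2000 nM for conjugates and 100 nM for MMAE, for 72 h. Then the assay was stopped, or run 72 h more after a medium change (single) or re-treatment (double). Controls got 0.05 % DMSO. Read-out was MTS absorbance at 490 nm after 90 min. IC50 by non-linear regression; ≥2 experiments, triplicates.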

The nature of data set [8]: Drug uptake in mouse lungs at ip administration xenografted with human PC-3 cells measured upto 24 hrs by LC-HRMS. The class given is ADME, organism-based, Lung. The note with it: in vivo. The gist of the method: as §2
(A xenograft is tissue or cells of one species grown in another, often human tumour cells in immunodeficient mice.)

Data set [9] can be described thus: Drug uptake in mouse blood at ip administration xenografted with human PC-3 cells measured upto 24 hrs by LC-HRMS. The settings on record: in vivo. It is filed as ADME, organism-based. Put shortly:
as §2

A short description of data set [10]: Drug uptake in mouse pancreas at ip administration xenografted with human PC-3 cells measured upto 24 hrs by LC-HRMS. The class given is ADME, organism-based. The settings on record: in vivo. The gist of the method: as §2
A short description of data set [11]: Drug uptake in mouse kidney at ip administration xenografted with human PC-3 cells measured upto 24 hrs by LC-HRMS. It is filed as ADME, organism-based. The settings on record: in vivo. Put shortly: as §2
Data set [12] in a line: Drug uptake in mouse heart at ip administration xenografted with human PC-3 cells measured upto 24 hrs by LC-HRMS. The note with it: in vivo. It is filed as ADME, organism-based. The gist of the method:
as §2

Data set [13] in a line: Cytotoxicity against human PC-3 cells assessed as inhibition of cell growth incubated for 72 hrs by CellTiter 96 aqueous assay. It is filed as toxicity, cell-based. The gist of the method: as §3
In data set [14] the target is T1, Gastrin-releasing peptide receptor. Kind of data set: Displacement of 125 I- [Tyr4] from bombesin receptor 2 in human PC-3 cells assessed as inhibition by radioligand displacement assay. It is filed as cell-based. The gist of the method: (§4)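 Competition binding on membrane preparations from PC-3 or MDA-MB-231 cells against ¹²⁵I-[Tyr⁴]-bombesin, with conjugates at 10 μM–10 pM. IC50 was taken as the concentration giving 50 % inhibition of tracer binding.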
For orientation: Loss of bound radioactivity is the signal in a displacement assay; it reports binding, not function.

The nature of data set [15]: Cytotoxicity against human MDA-MB-231 cells assessed as inhibition of cell growth incubated for 72 hrs and followed by treated with compound continued incubation for further 72 hrs (double treatment) after retreatment of compound by CellTiter 96 aqueous assay. The class given is toxicity, cell-based. Put shortly:
as §3

Data set [16] in a line: Cytotoxicity against human MDA-MB-231 cells assessed as inhibition of cell growth incubated with compound for 72 hrs followed by further incubated for 72 hrs (single treatment) by CellTiter 96 aqueous assay. It is filed as toxicity, cell-based. The gist of the method:
as §3

Data set [17] concerns the target T1, Gastrin-releasing peptide receptor. The data set is described as follows: Displacement of 125 I- [Tyr4] from bombesin receptor 2 in human MDA-MB-231 cells assessed as inhibition by radioligand displacement assay. It is filed as cell-based. Put shortly: as §4
Data set [18] is described as follows: Cytotoxicity against human PC-3 cells assessed as inhibition of cell growth incubated with compound for 72 hrs followed by further incubated for 72 hrs (single treatment) by CellTiter 96 aqueous assay. It is filed as toxicity, cell-based. The gist of the method: as §3
Data set [19] in a line: Cytotoxicity against human PC-3 cells assessed as inhibition of cell growth incubated for 72 hrs and followed by treated with compound continued incubation for further 72 hrs (double treatment) after retreatment of compound by CellTiter 96 aqueous assay. The class given is toxicity, cell-based. The gist of the method:
as §3

T1 sequence (P30550 whole entry): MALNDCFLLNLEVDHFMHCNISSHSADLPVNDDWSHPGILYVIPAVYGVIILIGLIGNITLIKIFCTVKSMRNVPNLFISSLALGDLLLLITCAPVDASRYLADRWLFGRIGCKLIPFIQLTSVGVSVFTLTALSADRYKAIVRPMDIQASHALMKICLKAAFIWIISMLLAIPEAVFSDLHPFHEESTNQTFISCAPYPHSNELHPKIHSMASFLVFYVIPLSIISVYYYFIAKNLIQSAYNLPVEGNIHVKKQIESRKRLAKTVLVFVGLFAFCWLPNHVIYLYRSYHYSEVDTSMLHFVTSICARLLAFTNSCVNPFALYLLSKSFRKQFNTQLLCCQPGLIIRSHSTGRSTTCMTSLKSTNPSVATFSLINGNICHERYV

Take `CC(=O)N[C@@H](CS)C(=O)N[C@H](Cc1ccccc1)C(=O)N[C@@H](CCC(N)=O)C(=O)N[C@@H](Cc1c[nH]c2ccccc12)C(=O)N[C@@H](C)C(=O)N[C@H](C(=O)NCC(=O)N[C@@H](Cc1c[nH]cn1)C(=O)N[C@@H](CC(C)C)[C@@H](O)CC(=O)N[C@@H](CC(C)C)C(N)=O)C(C)C`: the half-life at 5 µM in data set [1] and in data set [2] was ≥ 5 h in each case. Besides, the IC50 in data set [3] is > 10000 nM; in data set [4], 20.5 nM; in data set [5], > 1000 nM.
As to `CCCC[C@H](NC(=O)[C@H](CC(C)C)NC(=O)[C@H](Cc1c[nH]cn1)NC(=O)CNC(=O)[C@@H](NC(=O)[C@H](C)NC(=O)[C@H](CC1=CSC2C=CC=CC12)NC(=O)[C@H](CCC(N)=O)NC(=O)[C@H](CC(N)=O)NC(=O)CCOCCOCCOCCOCCNC(=O)[C@H](CSC1CC(=O)N(CCCCCC(=O)N[C@@H](CCC(=O)O)C(=O)N[C@H](C(=O)N[C@@H](CCCNC(N)=O)C(=O)Nc2ccc(COC(=O)N(C)[C@H](C(=O)N[C@H](C(=O)N(C)[C@@H]([C@@H](C)CC)[C@@H](CC(=O)N3CCC[C@H]3[C@H](OC)[C@@H](C)C(=O)N[C@H](C)[C@@H](O)c3ccccc3)OC)C(C)C)C(C)C)cc2)C(C)C)C1=O)NC(C)=O)C(C)C)C(N)=O` (some centres undefined) (I: Ac-C[PEG4]NQ[X2]AVGHL[Nle]-NH2 / II: EV[Cit][PABC][NMeV]V[Dil][Dolaproine]-X3; linker I:1-II:N via Hexanoyl(6-succinimido-3yl)), the Drug uptake entry in data set [6], in data set [8], in [9], in data set [10], in [11] and in [12] was “Not Active” in each case. In addition, the IC50 at 72 h in data set [7] worked out at 501 nM; in data set [13], 53.9 nM. Also, the figures for the IC50 in data set [14] and in [17] were 93.6 nM and 106 nM, respectively. Further, the IC50 at 144 h in [15] came to 46.4 nM; in [16], 48.7 nM; in data set [18], 15.6 nM; in data set [19] it was 11.8 nM.

The values above are taken from ChEMBL document CHEMBL6071141, “In vitro and in vivo evaluation of Bombesin-MMAE conjugates for targeted tumour therapy” (Eur J Med Chem, 2024).
